Compound activity as filed in PubChem.
PAFAH1B3 FP inh – PAFAH1B3 (human) inhibition; Q15102; recombinant PAFAH1B3, FP-rhodamine probe, fluorescence polarization; inhibition, % at 3.39 µM; 340,000 tested, 0.28% active; AID 492972;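 active = inhibition above the screen-wide average of all tested compounds plus 3 SD, cut at about 25% in these data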;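 note: 0% = enzyme with DMSO only and 100% = wells lacking PAFAH1B3 protein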
Target sequence (Q15102 whole entry, looked up): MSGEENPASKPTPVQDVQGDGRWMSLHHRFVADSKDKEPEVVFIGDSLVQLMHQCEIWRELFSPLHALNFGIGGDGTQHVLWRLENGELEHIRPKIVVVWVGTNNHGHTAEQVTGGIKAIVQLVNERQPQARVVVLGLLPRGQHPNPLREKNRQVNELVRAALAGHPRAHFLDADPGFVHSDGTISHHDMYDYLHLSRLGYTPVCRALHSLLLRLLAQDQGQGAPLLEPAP
ARFGAP1 inh – rat ARFGAP1 inhibition; Arfgap1-stimulated ARF1 GTP hydrolysis, GDP FP detection; inhibition, % at 16.5 µM; 360,000 tested, 0.26% active; AID 651572;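 active = inhibition above a per-plate limit, mean inhibition of low control wells plus 3 SD, cut at about 25% in these data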;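 note: 0% = DMSO wells with enzyme and 100% = wells lacking Arfgap1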
Target sequence (Q62848 1-136 limits assumed): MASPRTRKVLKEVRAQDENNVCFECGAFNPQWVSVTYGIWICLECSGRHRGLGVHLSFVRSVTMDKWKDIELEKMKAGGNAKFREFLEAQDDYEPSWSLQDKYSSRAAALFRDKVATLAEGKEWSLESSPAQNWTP
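Replicates: Single well per compound | Assay system: Truncated rat Arfgap1 GAP domain | Control set: No-Arfgap1 wells (100%) versus DMSO full-reaction wells (0%) | Times: Enzyme reaction 120 min at 25 °C after 20 min preincubation | Reagent: Human ARF1(Δ1-17)-GTP substrate | Measured by: Tracer-displacement fluorescence polarization with EDTA stop, 620/688 nm | Measure: Percent inhibition of Arfgap1-stimulated GTP hydrolysis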
pPAFAH FP inh – pPAFAH (human) enzyme inhibition; inhibition, % at 3.39 µM; recombinant pPAFAH, FP-rhodamine probe fluorescence polarization; 330,000 tested, 1.5% active;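 active = inhibition above the mean inhibition across the screen plus 3 SD, cut at about 25% in these data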;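 note: inhibitors block binding of the rhodamine activity-based probe so polarization drops; 0% = enzyme with DMSO and 100% = wells lacking pPAFAH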
PAFAH2 inh – inhibitors of human PAFAH2 | inhibition, % at 3.39 µM | recombinant PAFAH2, FP-rhodamine activity probe, fluorescence polarization | Q99487 | 340,000 tested, 0.99% active | AID 492956;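 active = inhibition above the mean over all tested compounds plus 3 SD, cut at about 30% in these data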;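 note: inhibitors block probe labeling of enzyme so polarization drops; 0% = enzyme with DMSO and 100% = wells lacking PAFAH2 protein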
ASAP1 GAP inh – inhibitors of human ASAP1 ArfGAP activity. AID 624377. 360,000 tested, 0.19% active. Q9ULH1. ASAP1-stimulated ARF1 GTP hydrolysis, GDP FP detection. inhibition, % at 16.5 µM; in the data active = inhibition above about 25%;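 note: 0% = vehicle with enzyme and substrate and 100% = no enzyme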
PAFAH1B2 FP inh – PAFAH1B2 (human) inhibition; inhibition, % at 3.39 µM; recombinant PAFAH1B2, FP-rhodamine activity probe, fluorescence polarization; 340,000 tested, 1.2% active; AID 492953;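 active = inhibition above the mean of all tested compounds plus 3 SD, cut at about 24% in these data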;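 note: 0% = enzyme with DMSO and 100% = wells lacking PAFAH1B2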
pPAFAH confirm – pPAFAH (human) inhibition, confirmed | shares compounds with pPAFAH FP inh | inhibition, % at 3.39 µM | AID 463230 | 2,300 tested, 72% active | recombinant pPAFAH, FP-Rh probe fluorescence polarization;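 active = mean inhibition of the triplicate above the hit cutoff set for the earlier primary screen, cut at about 25% in these data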;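 note: 0% = enzyme with DMSO and 100% = wells lacking pPAFAH enzyme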
The depositor's hits bear a star. In the library only some 2.7% were active in any assay of this set; here they are far more common.

For Cc1[nH]c2ccccc2c1N=Nc1ccccc1C(=O)O the results were PAFAH1B3 FP inh 20, ARFGAP1 inh 0, pPAFAH FP inh 47*, PAFAH2 inh 9, ASAP1 GAP inh 7, PAFAH1B2 FP inh 6 and pPAFAH confirm 31*.
For O=C(O)c1ccc(-n2cccc2/C=N\NC(=O)c2cc3cc(Br)ccc3o2)cc1 the results were PAFAH1B3 FP inh 12, ARFGAP1 inh -6, pPAFAH FP inh 48*, PAFAH2 inh 26, ASAP1 GAP inh -4, PAFAH1B2 FP inh 3 and pPAFAH confirm 25*.
For C/C(=N\NC(=O)c1cc(O)cc(O)c1)c1ccc(NC(=O)Cc2ccccc2)cc1 the results were PAFAH1B3 FP inh 35*, ARFGAP1 inh -6, pPAFAH FP inh 45*, PAFAH2 inh 27, ASAP1 GAP inh -7, PAFAH1B2 FP inh 19 and pPAFAH confirm 15.
For CC1=NN(c2ccccc2)C(=O)/C1=C/c1c(O)n(-c2ccc(F)cc2)[nH]c1=O the results were PAFAH1B3 FP inh 44*, ARFGAP1 inh 1, pPAFAH FP inh 54*, PAFAH2 inh 48*, ASAP1 GAP inh -1, PAFAH1B2 FP inh 47* and pPAFAH confirm 53*.
Screening CCC(=O)N(C1=C(NC)C(=O)c2ccccc2C1=O)C(C)C returned PAFAH1B3 FP inh 15, ARFGAP1 inh 16, pPAFAH FP inh 6, PAFAH2 inh -3, ASAP1 GAP inh -2 and PAFAH1B2 FP inh 2.
For Cn1cc(CCOCc2ccccn2)c2ccccc21 the results were ARFGAP1 inh 9 and ASAP1 GAP inh 9.
Screening CCn1nc2cc(C(=O)NCCc3cccs3)ccc2c1OC returned PAFAH1B3 FP inh 6, ARFGAP1 inh -15, pPAFAH FP inh 50*, PAFAH2 inh 6, ASAP1 GAP inh 12, PAFAH1B2 FP inh 1 and pPAFAH confirm 2.
Screening COC(=O)c1cc2c(c3c4cc(F)ccc4n(S(=O)(=O)c4ccccc4)c13)C(=O)N(Cc1ccco1)C2 returned ARFGAP1 inh 5 and ASAP1 GAP inh -5.
Screening COc1cc(/C=N/NC(=O)CCn2c3ccccc3c3ccccc32)ccc1O returned PAFAH1B3 FP inh 8, ARFGAP1 inh 9, pPAFAH FP inh 14, PAFAH2 inh -5, ASAP1 GAP inh 3 and PAFAH1B2 FP inh 3.
CC1(C)Cc2ccccc2C(=NCC(=O)O)N1 was read as PAFAH1B3 FP inh 10, ARFGAP1 inh -5, pPAFAH FP inh 35*, PAFAH2 inh -6, ASAP1 GAP inh 9, PAFAH1B2 FP inh 3 and pPAFAH confirm 2.
NS(=O)(=O)c1ccc(N2CCCC2=O)c([N+](=O)[O-])c1 was read as PAFAH1B3 FP inh 5, ARFGAP1 inh 4, pPAFAH FP inh 44*, PAFAH2 inh 2, ASAP1 GAP inh 8, PAFAH1B2 FP inh 6 and pPAFAH confirm 4.
